ROMK mod – human ROMK K+ channel modulation, primary screen. P48048. Tet-inducible ROMK, thallium flux fluorescence; actives lie on both sides. B-score at 10 µM. 2% of 130,000 active;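 active = signal ratio slope over the read window, or its plate-corrected B-score, at least 3 SD from the plate mean, either direction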;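 also: B-score of the F/F0 ratio slope over 7 to 12 s after thallium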
KCC2 mod – modulates chloride dependent transport by human KCC2. Q9H2X9. KCC2 cells, thallium flux FluoZin-2 fluorescence. B-score of Tl+ flux slope (higher = more flux/activation; lower = inhibition) at 10 µM. 2.2% of 190,000 active. AID 1456;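 active = thallium flux slope and its plate-corrected score both differing from the plate sample mean at a set confidence after two filtering rounds, in either direction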;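 also: slope of fluorescence scaled to starting intensity during 10 to 20 s after thallium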
Diaph inh CS – inhibits diaphorase or chemically oxidizes, flagging diaphorase assay artifacts; diaphorase resazurin-to-resorufin fluorescence, NADH, 16 min; bacterial (C. kluyveri) enzyme, not human; inhibition, % at 20 µM; 0.69% of 190,000 active;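 active = primary screen inhibition at 20 µM above a set limit, cut at about 50% in these data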;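 also: plate controls were DMSO with full reaction for no effect and wells lacking NADH for full effect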
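controls = No-NADH positive control and DMSO neutral control | system = Clostridium kluyveri diaphorase enzyme | timing = reaction incubation of 16 min at room temperature | signal = resorufin fluorescence 544/590 nm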
WT yeast gro inh – growth inhibition of WT yeast, mitochondrial fusion screen; 2.1% of 190,000 active; mitochondrial fusion phenotypic screen, WT strain; inhibition, % at 10 µM; AID 1362; in the data active = inhibition above about 58%; tested in S. cerevisiae
Lmaj promast – reduces viability of Leishmania major promastigotes; 9% of 200,000 active; AID 1063; inhibition, % at 10 µM; resazurin fluorescence viability; in the data active = inhibition above about 50%;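 also: promastigotes grown with compound for 44 hours at 28 °C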
Diaphorase act – counter-screen for diaphorase-based assays: diaphorase activators and chemical reducers | Diaphorase/resazurin coupled assay, resorufin fluorescence, 16 min; stronger effect = higher value; 1 = vehicle wells, 0 = NADH-free wells | activation factor at 20 µM | 0.005% of 190,000 active;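 active = diaphorase activity raised at least twofold by the compound at 20 µM; inactive = activation factor below 2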
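Material: purified diaphorase enzyme from Clostridium kluyveri; Also added: 0.114 mM NADH and 0.1 mM resazurin, final amounts; Doses: single compound dose of 20 µM, 1% DMSO final; Times: 16 min enzyme reaction, ambient temperature; Detection: resorufin fluorescence, excitation 544 nm, emission 590 nm; Measure: increased resorufin signal from activators or reducing compounds.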
The depositor's hits bear a star; nt = not tested or not shown. This is a sample that favours compounds with a hit; in the whole collection about 12% have one here.

SMILES	ROMK mod	KCC2 mod	Diaph inh CS	WT yeast gro inh	Lmaj promast	Diaphorase act
CCc1ccc(NC(=S)NC2CC3CCC(C2)N3Cc2ccco2)cc1 (stereo not given)	nt	-0.336	10.1	-2.0	94.1*	0.9
Cc1cccn2cc(CSc3nnc(Nc4ccc(C(C)C)cc4)s3)nc12	nt	-2.76	27.8	67.8*	28.1	0.7
CCCCOc1ccc(-c2nc(=S)[nH][nH]2)cc1	nt	nt	19.1	20.7	-3.5	0.8
CCOC(=O)Cc1csc(N/C(=N/S(=O)(=O)c2cc(Br)ccc2OCC)c2ccccc2)n1	nt	0.0302	21.5	-11.2	-8.2	0.8
CCN1CCN(C(=O)C23CCC(C)(C(=O)C2Br)C3(C)C)CC1 (stereo not given)	nt	0.637	nt	nt	nt	nt
Cn1c(=O)c2c(SCC(=O)N3CCCc4ccccc43)nc(CC(C)(C)C)nc2n(C)c1=O	nt	nt	18.9	55.0	52.1*	0.8
O=C(NC(C(=O)N/N=C/c1c2ccccc2cc2ccccc12)c1n[nH]c(=O)c2ccccc12)c1ccccc1 (stereo not given)	nt	-0.329	30.3	-6.0	92.5*	0.7
O=C1CN(C(=O)COC(=O)CCSc2ccccc2Cl)c2ccccc2N1	0.442	-0.63	9.9	-3.9	-4.7	0.9
O=C(O)c1ccccc1C(=O)c1ccc(N2CCCC2)c([N+](=O)[O-])c1	0.044	0.941	3.2	1.9	-0.6	1
COc1ccc(NC(=O)C(C)Sc2nnc3c4c(nc(-c5ccc(OC)cc5)n23)CC(C)(C)OC4)cc1 (stereo not given)	nt	-0.51	1.8	-7.1	7.3	1
CCc1ccccc1NC(=O)/C(C#N)=C\c1ccc(Sc2ccccc2)o1	nt	-1.11	17.7	-8.5	-3.6	0.8
CC(Cc1ccccc1)N/C=C1\CC(=O)NC1=O (stereo not given)	nt	0.195	12.8	8.7	-4.4	0.9
COc1ccccc1NS(=O)(=O)c1cc(NC(=O)C2CCC2)ccc1N1CCCCC1	nt	1.93	nt	nt	nt	nt
Cc1ccc(Cn2nnnc2CN2CCC(O)(c3ccccc3F)CC2)cc1	nt	-0.662	16.8	-5.0	-0.2	0.8
O=C(Nc1cccc(S(=O)(=O)N2CCCCC2)c1)Nc1ccc(Cl)cc1Cl	0.0219	-0.0205	18.3	81.7*	59.9*	0.8
COc1ccc(C(=O)NNC(=O)C(NC(=O)c2ccccc2NC(=O)c2ccco2)C(C)C)cc1 (stereo not given)	nt	1.07	13.0	8.0	66.9*	0.9
O=C(c1ccco1)N1CCN(S(=O)(=O)c2ccccc2[N+](=O)[O-])CC1	0.854	0.496	12.1	-7.4	-7.7	0.9
COC(=O)c1ccc(OC(=O)c2ccccc2F)cc1	0.149	-0.506	14.2	-2.5	-5.8	0.9
Cc1cc(Cl)c(OCCN2C(=O)NC(C)(C)C2=O)c(Br)c1	nt	nt	0.9	-2.6	63.1*	1
O=C(O)C(=O)/C(=C\c1ccc(Cl)cc1)c1ccc2ccccc2n1	-0.417	2.35	3.7	-8.2	-0.4	1
Nc1nc(NCC2CCCO2)nc(Nc2ccccc2)c1[N+](=O)[O-] (stereo not given)	-0.617	-0.62	10.6	-0.6	14.2	0.9
Brc1ccccc1OCCCN1CCCCCC1	-1.67	-1.67	-2.3	7.9	90.4*	1
CC(C)n1cc(CN2CCN(CCc3ccccc3)C(CCO)C2)cn1 (stereo not given)	1.12	-0.33	6.2	3.9	27.6	0.9
COc1ccccc1Nc1nc(N)nc(CSC(=S)N2CC(C)CC(C)C2)n1 (stereo not given)	-0.481	0.662	16.7	43.7	18.7	0.8
CCCCCCCCn1c(N2CCN(c3cccc(Cl)c3)CC2)nc2c1c(=O)[nH]c(=O)n2C	0.00294	-0.268	12.3	-12.1	31.9	0.9
SMILES	ROMK mod	KCC2 mod	Diaph inh CS	WT yeast gro inh	Lmaj promast	Diaphorase act
COc1ccc(-c2nc(SC(CC(=O)NCCN3CCOCC3)c3cccs3)n[nH]2)cc1 (stereo not given)	0.4	-0.433	9.0	-7.6	-4.1	0.9
O=C(NNC(=S)Nc1ccc(Cl)c(Cl)c1)c1cccc([N+](=O)[O-])c1	3.03*	-5.45*	nt	nt	nt	nt
COC(=O)c1ccccc1S(=O)(=O)N1CCn2cccc2C1C (stereo not given)	0.548	-2.94	4.3	-5.8	-2.3	1
COc1ccc(Sc2ccc(/C=C3\C(=O)NN(c4ccccc4)C3=O)o2)cc1	-0.146	-0.443	17.4	21.5	56.4*	0.8
Fc1cccc(-c2cc3nc4c(c(N5CCC6(CC5)OCCO6)n3n2)CCCC4)c1	-0.114	-1.24	15.5	68.7*	36.9	0.8
CCN1CCCC1CNC(=O)c1ccc(Sc2ccccc2Cl)c([N+](=O)[O-])c1 (stereo not given)	-1.4	0.38	11.2	36.5	100.3*	0.9
CC(C)C(=O)OC1CCS(=O)(=O)c2sccc21 (stereo not given)	1.98	1.68	-22.5	-4.5	-6.7	1.2
Nc1c(S(=O)(=O)c2ccccc2)c2nc3ccccc3nc2n1Cc1ccco1	0.0151	nt	10.1	0.4	77.5*	0.9
Cc1cccc(NC(=S)NC(=O)c2cc(-c3ccccc3)nc3ccccc23)c1	nt	8.49*	21.9	-1.3	11.0	0.8
O=C(/C=C/c1ccco1)NCc1ccccn1	-0.441	-0.348	-1.5	-13.0	-1.5	1
O=C(CNC(=O)c1ccccc1)OCc1cccc([N+](=O)[O-])c1	-0.729	-0.0626	15.2	2.9	56.2*	0.8
Fc1cccc(NC(=S)NCCCN2CCOCC2)c1	nt	0.398	1.1	-1.4	72.3*	1
O=C(c1ccc(Cn2c(=S)[nH]c3ccc(Br)cc3c2=O)cc1)N1CCN(C2CCCCC2)CC1	0.828	2.6	5.4	73.3*	26.7	0.9
Cc1ccc(NC(=O)CC2S/C(=N/c3nccs3)N(C)C2=O)c(C)c1 (stereo not given)	-1.05	nt	3.6	15.8	1.1	1
O=C(NNC(=O)C1CCCN(c2ncccn2)C1)c1ccncc1 (stereo not given)	0.144	-0.631	9.1	8.3	-7.6	0.9
O=C(C1CC1)N1CCC(c2nc(-c3ccc(S(=O)(=O)N4CCCC4)cc3)no2)CC1	-0.3	0.04	3.5	21.0	53.2*	1
C#CCn1cc(/C=N/Nc2nc3ccccc3[nH]2)c2ccccc21	nt	-0.297	-8.3	29.7	100.5*	1.1
O=C(OCC(=O)N1CCN(S(=O)(=O)c2ccccc2)CC1)c1ccc([N+](=O)[O-])o1	-0.634	0.0926	12.4	8.3	95.3*	0.9
[O-]/C(=C(\C(=S)NCc1ccccc1)[n+]1ccccc1)c1ccc(Cl)cc1	-0.0434	0.506	16.7	20.0	-4.3	0.8
Cc1c(-c2ccccc2)nc2ccccc2c1C(=O)Oc1ccc([N+](=O)[O-])cc1	nt	0.0285	16.8	2.2	50.5*	0.8
Cc1nc(N2N=C3/C(=C/c4ccc(F)cc4)CCCC3C2c2ccc(F)cc2)sc1C(=O)N(C)C (stereo not given)	nt	-1.07	13.8	73.8*	23.3	0.9
O=c1c2nccnc2[nH]c(=S)n1Cc1ccccc1	0.0461	0.935	11.4	16.6	-3.8	0.9
Cc1ccc(S(=O)(=O)Nc2ccc(-c3nc4cc(NS(=O)(=O)c5ccc(C)cc5)ccc4o3)cc2)cc1	0.19	0.34	1.6	-4.2	98.5*	1
CCn1cc(/C=N/NC(=O)c2cc3c(ccc4ccccc43)o2)c2ccccc21	1.18	0.305	37.0	29.4	99.5*	0.6
